The EternaBench riboswitch data

System: MS2 coat protein
Experiment: apparent Kd, MS2 coat protein; higher = weaker binding; RNA-MaP array; FMN 200 µM where present
In short: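 Green signal was scaled to red-channel RNA signal and control-cluster median Fmax, and the apparent Kd was taken as the median of filtered per-cluster binding-curve fits. The binding series used SNAP-549-labelled MS2 coat protein from 0.7 or 1.5 nM, doubling to 3 µM, on designs transcribed by stalled E. coli RNA polymerase on Illumina sequencing-chip clusters. Each series ran without and then with constant ligand in 100 mM Tris-HCl pH 7.5, 80 mM KCl, 4 mM MgCl2, BSA, DTT, yeast tRNA and Tween-20.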

[1] = designed as: ON switch for flavin mononucleotide, no ligand
[2] = ligand present: flavin mononucleotide, designed as: ON switch for flavin mononucleotide
[3] = designed as: OFF switch for flavin mononucleotide, no ligand
[4] = ligand present: flavin mononucleotide, designed as: OFF switch for flavin mononucleotide

Sequence | apparent Kd [1] [nM] | apparent Kd [2] [nM] | apparent Kd [3] [nM] | apparent Kd [4] [nM]
GAGAGAGGGUGAGGAUAUUUAGUGAUAAUGAUAAAAGAAGGCACAGACAUGAGGAUCACCCAUGUGGGAAUAAUCCAGAGAGAG | 305 | 288 | – | –
GACUUGCGCACAGGAUAUCCACGUAGCGGACGUGGAGAAGGGUGACAUGAGGAUCACCCAUGUACGUAAGUCUGGAUCACUUCC | 48.3 | 21.8 | – | –
UUACGUCCCAUUUACAUGAGGAUCACCCAUGUCGAAAGACAUGAGGAUAUGCUACCUAAUUGGUAGCAGAAGGCAUGGACGUCG | 662 | 347 | – | –
GGUUAGGACAGAGGAUAUACGUGCUAGAGAUACUAGCAAAAUUUCCUCACAUGAGGAUCACCCAUGUAGAAGGCUGUCCUAUCG | – | – | 16.4 | 434
UGUAUGGACAGAGGAUAUGCCGGUAGGAUCUACUAUCGAAGAAUCCUCACAUGAGGAUCACCCAUGUAGAAGGCUGUCCAUACU | – | – | 9.36 | 42.8
GUCAGCUCGUGAGGAUAUACAACACUGCUUCGGUAGUGUAUUAAGAUCACAUGAGGAUCACCCAUGUAGAAGGCACGAGCUGAU | – | – | 15.1 | 268
AAACAGCGAAGAUAAUAAUGAAUACAUGAGGAUCACCCAUGUAAGGAUAUCGUCAGGAAUACUGACGAGAAGGUACAUACGCUG | – | – | 16 | 22.4
UUUACAUGAGGAUCACCCAUGUCUGUCACACGUAUGUGCAAUCAGGAUAUGAUCUCAAGAAUGAAUUAGAAGGGAUAAAGAGAA | 212 | 250 | – | –
AAUUGACACGUAGGAUAUCGAACUAUAUUAACACGAGAAGGACGUACAUGAGGAUCACCCAUGUUUAAUGGAGUAGAUAAGUUG | – | – | 144 | 283
GAUUAACAUGAGGAUCACCCAUGUGAGGAUAUGAACUAGACCACUUACCCGAUAUUGUUCAGAAGGCGCAUUCU | – | – | 34.1 | 39.5
AGCUAGUCAGGAUAUACAAACAUGUCAAAAGACGUGAAGGGACAUGAGGAUCACCCAUGUAGAAGGGACUAGCA | – | – | 66.2 | 379
CGUAGGAUCCAGAAGGCAUGUACAUGAGGAUCACCCAUGUCGAAAGACAUGAGGAUAUGGAUCCUACGAAAAGUGCGAAAGCAC | 56.4 | 6.15 | – | –
UUUUUACAUGAGGAUCACCCAUGUCAGGAUAUGGUUAUAUUUUAUUAUUUUAUUUUUUCCAGAAGGGACUAUUA | – | – | 343 | 162
GCGUUGAUGUAGAAGGUACAUGAAUAUAUUUAAUACCUCAAGUAACAUGAGGAUCACCCAUGUAGUAAGGAUAUACAUGAACGC | 88.6 | 56.1 | – | –
AAACACGGACAUGAGGAUCACCCAUGUGGCGAAAGCCUUGGAAGAAGGCCGAUAGCAAAGCUAUCGGAGGAUAUUCAUACCGUG | 17.2 | 5.78 | – | –
AAAACACGCGAGAAGGAGGCCUGAUCCUCCACAUGAGGAUCACCCAUGUGCCUAGGAUAUCGCAACCUUUCAGGUUACACCUGG | – | – | 70 | 10.2
AUAAAACAUGAGGAUCACCCAUGUCAGGAUAUACGAUAUUAAAUUUAAUAUAUUUAUAGUAGAAGGGACAAAUA | – | – | 50.4 | 55
AAAGACAGACAUGAGGAUCACCCAUGUUACGAAGAUACUGGGAGAAGGGCGAUUGCAAAGCAAUCGCAGGAUAUUCGUAUUGUC | 25.8 | 13.2 | – | –
UGUCCAUAGCAGAAGGACAUGAAUAACCAUGAAAACAUGAGGAUCACCCAUGUAGGAUAUGCUAUGGACUAAGAGCGAAAGCUC | – | – | 15 | 175
UUAUGCUGAGAGAAGGUUCAAACUACAUAUUGCACACAUGAGGAUCACCCAUGUUGGUGAAUAAGAAAGGAUAUUUUACUGUAU | – | – | 20.1 | 16.9
AUCAUGAGAGGAUAUACAUGAGGAUCACCCAUGUUGUUAACACCAUGAGCUCAUUUACGUAGAAGGCUCAUUUG | – | – | 28.1 | 51.9
AACACGAGAGGUGUUGUCUAAUCACAUGAGGAUCACCCAUGUAAGGAUAUCGCGGCUAUCGGCAUCGAGAAGGUACAGGGAGCA | – | – | 17.8 | 38.2
GCUGUCGCAUGAGGAUAUGGACUGCUUUGCAGUCCAGAAGGCAUGUCAAUAGACAUGAGGAUCACCCAUGUAGUUAAGACAGCA | 704 | 42.4 | – | –
GAACGUGACAUGAGGAUCACCCAUGUUGCCUUGGCCAGGUCGUAGGAUAUCCUGUUGAUUAAUUUGGAGAAGGGCGACUGGGAG | 33.5 | 12.9 | – | –

Sequence | apparent Kd [1] [nM] | apparent Kd [2] [nM] | apparent Kd [3] [nM] | apparent Kd [4] [nM]
CUCAUGUUAGGAUAUGCGCUCAACGUAGUGGUCGAGCUCUAGCAGAAGGAACAUGAGGAUCACCCAUGUUUGCA | – | – | 58.1 | 26.8
ACCUGACAUGAGGAUCACCCAUGUCAGGAUAUGUACAUCAGGAAAAAAAAACUGAUGUACAGAAGGGACUUGGG | – | – | 22.4 | 18.1
AGCCCUGACGUCAGGAUAUCCGGCCAAUAGGCCAAGGAGAAGGGACAUGAGGAUCACCCAUGUGCUUGGGUCCG | – | – | 23.7 | 37
GAGUGGAAGGCCGCUACAUGAGGAUCACCCAUGUGCUAAGCACAGGAUAUCGCGUGGGCCCGACGCGAGAAGGGUGACGGCCUG | 582 | 246 | – | –
AAGUUUAACGAAGGAUAUGGUUACAUGAGGAUCACCCAUGUAAUGGUUGUGAUAUUGAUUAAGUUCCAGAAGGUCGUAUACAUA | – | – | 109 | 301
UUGUUAUAUGUAGGAUAUGCGUAUUAUUAUUAUGCAGAAGGACAUGAGGAUCACCCAUGUAUAUUAUUAUUAUAUAUUAUAUAU | – | – | 27.9 | 43.7
AAAAAAAAAAGGCAGGAUAUCCAAAAAAAAACAUGAGGAUCACCCAUGUAAAAAAAAAAAAAAUGGGAGAAGGGCCAAAAAAAAAA | 39.2 | 14.3 | – | –
AAGAGUGCAGGAUAUACUUGUUAGGACGGUUGGAUGGUUUGACAUGAGGAUCACCCAUGUAGAAGGGCAGAGAG | – | – | 67.7 | 67.8
UAUAUAUAGUAAGGAUAUGUAUAAAUUUUAUAAACAGAAGGUACUGACAUGAGGAUCACCCAUGUUUUAGUGUGGGCAUGUAGA | – | – | 96.2 | 147
ACCAGGCGAGGAUAUACUUAGAUUUUUUCGUUUAGUCUCGAACAUGAGGAUCACCCAUGUAGAAGGUGCUUCAC | – | – | 49.9 | 42.7
AUUGAUGUUGAGGAUAUGCUUUUAUUUAUUAUAGCAGAAGGCGAUACAUGAGGAUCACCCAUGUUCAUGGCUUU | – | – | 11.8 | 14.9
GGUGGCGUGAUAACGCUAGAUAUAACAUGAGGAUCACCCAUGUAGGAUAUCCCGCCGAGAGGGCGGGAGAAGGACAAUCAAUGG | – | – | 45.2 | 47.2
GGGCCACAUGAGGAUCACCCAUGUAAACCCGUGCUCAGGGCACAGGAUAUGGGUCGGGAUGAGACCCAGAAGGGUGGUCUGGCC | 33.4 | 18.2 | – | –
UGGUACAACGGAGGAUAUCAUGUAGAUACAUGAGGAUCACCCAUGUCGAUGGAGACAUCGGAGAUUGAGAAGGCCGUUGUACCU | 692 | 30.1 | – | –
AGCAUGUGAGGAUAUGUGACCCUCGUCCUAAGGACAAGGGAAUAGAAGGCACAUGAGGAUCACCCAUGUGAUGA | – | – | 54.6 | 168
UCAGGCUUCGAGAAGGACAUGAAUCGUAGCAUUGCUACGAUCAAAGAUACAUGAGGAUCACCCAUGUAGGAUAUCGGAGUCUGC | – | – | 5.75 | 7.63
GGAUUUACUGAGGAUAUUGCAUCACCCGACUGAUAAGAAGGCAGAACAUGAGGAUCACCCAUGUGGGUACUCAC | – | – | 53.7 | 63.2
AUCUAUCAUGUAGGAUAUGCGUGGCGAAGCUAUGCAGAAGGACAUGAGGAUCACCCAUGUCUUUCUGUCUGCGGACGGACAGGA | – | – | 23.6 | 72.7
GGCCGAAUGGUCUAGGUGCACUUACAUGAGGAUCACCCAUGUCAGGAUAUCUUACGGGUCUCGUAAGAGAAGGGACAUCGCUAU | – | – | 52.2 | 215
AUAUUGAUAGUAAGGAUAUGCGUGUGUGUAGUUAUGCAGAAGGUACAUGAGGAUCACCCAUGUAUUAAUGUGUG | – | – | 18.1 | 21.6
AUACCACGAGGAUAUCGUCUAUUUUACAUGAGGAUCACCCAUGUUAUCUUUGUAAUGUUUCGAGAAGGCGUGUUUU | – | – | 34.2 | 23.9
AGCUGACAAGGAUAUACUCGGGAUGCUAGUCGCGCAGAAGCACAUGAGGAUCACCCAUGUAGAAGGUGUCAGAA | – | – | 158 | 83.2
AUUACAUGAGGAUCACCCAUGUACGGCACGUUUCAAAACAGUGAGGAUAUACGAUAUGUAGGAACGUAGAAGGCACUGGGUGCA | 82.7 | 35.9 | – | –
UUUCCGCGAGGAUAUGCGGGUUGUGCUUUUCAUUUUUUAUAACAUGAGGAUCACCCAUGUAGAAGGUGCUUCUU | – | – | 186 | 166
